Test results from ChEMBL document CHEMBL1145518, “Potent immune-modulating and anticancer effects of NKT cell stimulatory glycolipids” (2007).
Active and inactive are the calls of the source. The calls are words filed in the database; no cut-off is given here.

How the values were obtained:
[1] = Induction of IL12p40 secretion in human CD161+ CD3+ NKT cells at 10 ug/ml after 18 hrs relative to basal level; type: functional
Procedure, shortened: (§1)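 Human Vα24i NKT cell lines were expanded for 10 days on irradiated (3,000 rad) autologous immature DCs with 10 units/ml IL-2. The cells (1 × 10^5) were cocultured with 5 × 10^4 irradiated immature CD14+ DCs plus glycolipid at 10 μg/ml. Supernatants were collected at 18 h and read on a 22-plex Luminex bead panel. Triplicates, mean ± SD.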

[2] = Induction of IL10 secretion in human CD161+ CD3+ NKT cells at 10 ug/ml after 18 hrs relative to basal level; type: functional; procedure, shortened: as §1
[3] = Induction of IL15 secretion in human CD161+ CD3+ NKT cells at 10 ug/ml after 18 hrs relative to basal level; type: functional; procedure, shortened: as §1
[4] = Induction of MCP1 secretion in human CD161+ CD3+ NKT cells at 10 ug/ml after 18 hrs relative to basal level; type: functional; procedure, shortened: as §1
[5] = Induction of IL8 secretion in human CD161+ CD3+ NKT cells at 10 ug/ml after 18 hrs relative to basal level; type: functional; procedure, shortened: as §1
[6] = tested on: dendritic; experiment: Activation of TCR in human immature dendritic cells assessed as increase in ERK1/2 phosphorylation; type: cell-based
Procedure, shortened: (§2)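 Human HeLa, HeLa-CD1d or autologous immature DCs were loaded with glycolipid at 10 μg/ml, or DMSO, for 2 h. Then 3 × 10^5 naïve CD161+/CD3+ NKT cells were added; these were bead-isolated and kept in 100 units/ml IL-2. After 5–10 min the cells were washed and lysed at 4°C. Phospho-CD3ε, ERK1/2 (Thr-185/Tyr-187) and CREB (Ser-133) were read by Luminex bead assay as median fluorescence normalized to total protein, expressed as fold over 1% DMSO.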

[7] = Induction of IFN-gamma secretion in human CD161+ CD3+ NKT cells at 10 ug/ml after 18 hrs relative to basal level; type: functional; procedure, shortened: as §1
[8] = tested on: dendritic; experiment: Activation of TCR in human immature dendritic cells assessed as increase in CD3epsilon phosphorylation; type: cell-based; procedure, shortened: as §2
[9] = Induction of GM-CSF secretion in human CD161+ CD3+ NKT cells at 10 ug/ml after 18 hrs relative to basal level; type: functional; procedure, shortened: as §1
[10] = Induction of TNFalpha secretion in human CD161+ CD3+ NKT cells at 10 ug/ml after 18 hrs relative to basal level; type: functional; procedure, shortened: as §1
[11] = Induction of IL13 secretion in human CD161+ CD3+ NKT cells at 10 ug/ml after 18 hrs relative to basal level; type: functional; procedure, shortened: as §1
[12] = Induction of IL12p70 secretion in human CD161+ CD3+ NKT cells at 10 ug/ml after 18 hrs relative to basal level; type: functional; procedure, shortened: as §1
[13] = Induction of IL6 secretion in human CD161+ CD3+ NKT cells at 10 ug/ml after 18 hrs relative to basal level; type: functional; procedure, shortened: as §1
[14] = tested on: HeLa; experiment: Activation of TCR in human HeLa cells overexpressing CD1d assessed as increase in CD3epsilon phosphorylation; type: cell-based; procedure, shortened: as §2
[15] = tested on: HeLa; experiment: Activation of TCR in human HeLa cells overexpressing CD1d assessed as increase in ERK1/2 phosphorylation; type: cell-based; procedure, shortened: as §2
[16] = tested on: HeLa; experiment: Activation of TCR in human HeLa cells overexpressing CD1d assessed as increase in CREB phosphorylation; type: cell-based; procedure, shortened: as §2
[17] = tested on: dendritic; experiment: Activation of TCR in human immature dendritic cells assessed as increase in CREB phosphorylation; type: cell-based; procedure, shortened: as §2
[18] = Induction of IL2 secretion in human CD161+ CD3+ NKT cells at 10 ug/ml after 18 hrs relative to basal level; type: functional; procedure, shortened: as §1
[19] = Induction of IL3 secretion in human CD161+ CD3+ NKT cells at 10 ug/ml after 18 hrs relative to basal level; type: functional; procedure, shortened: as §1
[20] = Induction of IL4 secretion in human CD161+ CD3+ NKT cells at 10 ug/ml after 18 hrs relative to basal level; type: functional; procedure, shortened: as §1
[21] = Induction of RANTES secretion in human CD161+ CD3+ NKT cells at 10 ug/ml after 18 hrs relative to basal level; type: functional; procedure, shortened: as §1
[22] = Induction of MIPalpha secretion in human CD161+ CD3+ NKT cells at 10 ug/ml after 18 hrs relative to basal level; type: functional; procedure, shortened: as §1
[23] = tested on: Mus musculus; experiment: Induction of MIPbeta secretion in BALB/c mouse serum at 2 ug, iv after 2 hrs relative to control; type: functional
Procedure, shortened: (§3)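 BALB/c mice received an i.v. injection of 100 μl of glycolipid diluted to 20 μg/ml in saline from DMSO stock, with 1% DMSO as vehicle. Serum cytokines/chemokines were measured at 2 and 18 h after injection.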

[24] = tested on: Mus musculus; experiment: Induction of IL12p70 secretion in BALB/c mouse serum at 2 ug, iv after 18 hrs relative to control; type: functional; procedure, shortened: as §3
[25] = tested on: 4T1; experiment: Antitumor activity in mouse 4T1 cells xenografted BALB/c mouse assessed as suppression of tumor growth at 2 ug, iv; type: functional, cell-based
Procedure, shortened: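 BALB/c mice (n = 6) were inoculated s.c. with 4T1 breast cancer cells. From day 3 they were treated i.v. with glycolipid or vehicle twice weekly for 4 weeks. Tumor volume was recorded every 3 days for 1 month, and survival was monitored up to 54 days.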

[26] = tested on: TC1; experiment: Antitumor activity in TC1 cells xenografted C57BL/6 mouse assessed as suppression of tumor growth at 2 ug, iv; type: functional, cell-based
Procedure, shortened: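 C57BL/6 mice (n = 5/group) were inoculated i.v. with TC-1 lung cancer cells. They were then treated i.v. with 2 μg glycolipid per mouse, or 100 μl of 1% DMSO, twice weekly for 4 weeks. Kaplan–Meier survival and body weight were followed, with tumor-free mice as an additional control.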

[27] = tested on: Mus musculus; experiment: Induction of IL3 secretion in BALB/c mouse serum at 2 ug, iv after 2 hrs relative to control; type: functional; procedure, shortened: as §3
[28] = tested on: Mus musculus; experiment: Induction of KC secretion in BALB/c mouse serum at 2 ug, iv after 2 hrs relative to control; type: functional; procedure, shortened: as §3
[29] = tested on: Mus musculus; experiment: Induction of IL10 secretion in BALB/c mouse serum at 2 ug, iv after 18 hrs relative to control; type: functional; procedure, shortened: as §3
[30] = tested on: Mus musculus; experiment: Induction of IL4 secretion in BALB/c mouse serum at 2 ug, iv after 2 hrs relative to control; type: functional; procedure, shortened: as §3
[31] = tested on: Mus musculus; experiment: Induction of RANTES secretion in BALB/c mouse serum at 2 ug, iv after 2 hrs relative to control; type: functional; procedure, shortened: as §3
[32] = tested on: Mus musculus; experiment: Increase in CD8/CD4 T cell ratio in BALB/c mouse at 2 ug, iv after 72 hrs by flow cytometry; type: functional, organism-based
[33] = tested on: Mus musculus; experiment: Induction of MCP1 secretion in BALB/c mouse serum at 2 ug, iv after 2 hrs relative to control; type: functional; procedure, shortened: as §3
[34] = tested on: Mus musculus; experiment: Induction of IL12p40 secretion in BALB/c mouse serum at 2 ug, iv after 18 hrs relative to control; type: functional; procedure, shortened: as §3
[35] = tested on: Mus musculus; experiment: Induction of IL1-beta secretion in BALB/c mouse serum at 2 ug, iv after 18 hrs relative to control; type: functional; procedure, shortened: as §3
[36] = tested on: Mus musculus; experiment: Induction of TNFalpha secretion in BALB/c mouse serum at 2 ug, iv after 18 hrs relative to control; type: functional; procedure, shortened: as §3
[37] = tested on: Mus musculus; experiment: Induction of IL6 secretion in BALB/c mouse serum at 2 ug, iv after 2 hrs relative to control; type: functional; procedure, shortened: as §3
[38] = tested on: Mus musculus; experiment: Induction of IL2 secretion in BALB/c mouse serum at 2 ug, iv after 2 hrs relative to control; type: functional; procedure, shortened: as §3
[39] = tested on: Mus musculus; experiment: Induction of GM-CSF secretion in BALB/c mouse serum at 2 ug, iv after 2 hrs relative to control; type: functional; procedure, shortened: as §3
[40] = tested on: Mus musculus; experiment: Induction of IL13 secretion in BALB/c mouse serum at 2 ug, iv after 2 hrs relative to control; type: functional; procedure, shortened: as §3
[41] = tested on: NKT; experiment: Stimulation of cell expansion of human invariant CD161+/ Valpha24+/ CD56+/ CD3+ NKT cells by flow cytometry method; type: functional, cell-based
Procedure, shortened: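 CD56+ NK/NKT mixtures (2 × 10^6) were isolated from human leukopaks with anti-CD56 microbeads. They were cocultured with 4 × 10^5 autologous immature CD14+ DCs pulsed with glycolipid at 3 μg/ml, or with 0.3% DMSO, on day 2 for 18 h. Suspension cells were then transferred and kept in 100 units/ml IL-2 with fresh medium every 3 days. On day 9, CD161+/Vα24TCR+ cells were gated by flow cytometry and total Vα24i NKT cells counted. Triplicates, mean ± SD.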

[42] = tested on: Mus musculus; experiment: Activation of B cells in BALB/c mouse at 2 ug, iv after 72 hrs by flow cytometry; type: functional, organism-based
[43] = tested on: Mus musculus; experiment: Induction of IFN-gamma secretion in BALB/c mouse serum at 2 ug, iv after 18 hrs relative to control; type: functional; procedure, shortened: as §3
[44] = tested on: Mus musculus; experiment: Activation of dendritic cells in BALB/c mouse at 2 ug, iv after 72 hrs by flow cytometry; type: functional, organism-based
Procedure, shortened: (§4)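 BALB/c mice (n = 4/group) were given 100 μl of glycolipid at 20 μg/ml in saline i.v., or 100 μl of 1% DMSO. Spleens were harvested after 72 h and splenocyte subsets counted by flow cytometry: mature DCs as CD11c+/CD80+/CD86+, activated NK as U5A2-13Ag+/CD3−/CD69+, activated NKT as U5A2-13Ag+/CD3+/CD69+. Assays were run in duplicate, mean ± SD.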

[45] = tested on: Mus musculus; experiment: Activation of NKT cells in BALB/c mouse at 2 ug, iv after 72 hrs by flow cytometry; type: functional, organism-based; procedure, shortened: as §4
[46] = tested on: Mus musculus; experiment: Activation of natural killer cells in BALB/c mouse at 2 ug, iv after 72 hrs by flow cytometry; type: functional, organism-based; procedure, shortened: as §4

CCCCCCCCCCCCCCCCCCCCCCCCCC(=O)N[C@@H](CO[C@H]1O[C@H](CO)[C@H](O)[C@H](O)[C@H]1O)[C@H](O)[C@H](O)CCCCC
Activity [1]: 1.4 | Activity [2]: 1.5 | Activity [3]: 2.1 | Activity [4]: 1.3 | Activity [5]: 1.6 | Activity [6]: 18.6 | Activity [7]: 1.9 | Activity [8]: 12 | Activity [9]: 4.7 | Activity [10]: 2.2 | Activity [11]: 1.8 | Activity [12]: 1 | Activity [13]: 1.8 | Activity [14]: 5.9 | Activity [15]: 3.3 | Activity [16]: 20 | Activity [17]: 49 | Activity [18]: 1.5 | Activity [19]: 1.4 | Activity [20]: 2.7 | Activity [21]: 1.8 | Activity [22]: 2.7

CCCCCCCCCCCCCC[C@@H](O)[C@@H](O)[C@H](CO[C@H]1O[C@H](CO)[C@H](O)[C@H](O)[C@H]1O)NC(=O)CCCCCCCc1ccccc1
Activity [23]: 3.8 | Activity [1]: 2.3 | Activity [24]: 2.6 | Activity [2]: 2.3 | Activity [3]: 2.8 | Activity [4]: 1 | Activity [5]: 1.8 | Activity [6]: 48.3 | Activity [7]: 6.4 | Activity [8]: 21.3 | Activity [9]: 6.7 | Activity [25]: Active | Activity [10]: 8.1 | Activity [26]: Active | Activity [11]: 1.7 | Activity [27]: 2.4 | Activity [12]: 4.7 | Activity [13]: 2.2 | Activity [28]: 11 | Activity [29]: 1.3 | Activity [30]: 53.1 | Activity [31]: 2.3 | Activity [14]: 10 | Activity [15]: 14.6 | Activity [32]: Active | Activity [16]: 117 | Activity [33]: 19.4 | Activity [34]: 3.8 | Activity [35]: 4.7 | Activity [17]: 204 | Activity [36]: 22.4 | Activity [37]: 2.8 | Activity [38]: 70.3 | Activity [39]: 2.9 | Activity [40]: 10.9 | Activity [18]: 6.1 | Activity [19]: 4.2 | Activity [20]: 2.6 | Activity [21]: 1.7 | Activity [22]: 3.3 | Activity [41]: Active | Activity [42]: Active | Activity [43]: 48.3

CCCCCCCCCCCCCCCCCCCCCCCCCC(=O)N[C@@H](CO[C@H]1O[C@H](CO)[C@H](O)[C@H](O)[C@H]1O)[C@H](O)[C@H](O)CCCCc1ccccc1
Activity [1]: 1.8 | Activity [44]: Active | Activity [2]: 2 | Activity [45]: Active | Activity [3]: 2.3 | Activity [4]: 1.8 | Activity [5]: 2.3 | Activity [7]: 3.9 | Activity [9]: 5.8 | Activity [25]: Active | Activity [10]: 3.4 | Activity [26]: Active | Activity [11]: 1.8 | Activity [12]: 2.1 | Activity [13]: 1.9 | Activity [46]: Active | Activity [18]: 1.9 | Activity [19]: 2.6 | Activity [20]: 2.8 | Activity [21]: 2 | Activity [22]: 3.5 | Activity [41]: Active
